Compound activity from PubChem BioAssay.
Rows were chosen to be rich in hits. Some 2.6% of all compounds tested hit in one or more screens of this group.
ABHD5 PLIN5 PPI = inhibitors of human ABHD5-perilipin-5 interaction; Split G. princeps luciferase complementation, luminescence, 4 h; 360,000 compounds, 0.78% hits; Q00G26+Q8WTS1; inhibition, % at 4 µM;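 active = inhibition above the mean inhibition across every tested compound plus 3 SD, cut at about 22% in these data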;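 note: 0% = DMSO only wells and the 100% control is not disclosed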
Target sequence (Q00G26 whole entry, looked up): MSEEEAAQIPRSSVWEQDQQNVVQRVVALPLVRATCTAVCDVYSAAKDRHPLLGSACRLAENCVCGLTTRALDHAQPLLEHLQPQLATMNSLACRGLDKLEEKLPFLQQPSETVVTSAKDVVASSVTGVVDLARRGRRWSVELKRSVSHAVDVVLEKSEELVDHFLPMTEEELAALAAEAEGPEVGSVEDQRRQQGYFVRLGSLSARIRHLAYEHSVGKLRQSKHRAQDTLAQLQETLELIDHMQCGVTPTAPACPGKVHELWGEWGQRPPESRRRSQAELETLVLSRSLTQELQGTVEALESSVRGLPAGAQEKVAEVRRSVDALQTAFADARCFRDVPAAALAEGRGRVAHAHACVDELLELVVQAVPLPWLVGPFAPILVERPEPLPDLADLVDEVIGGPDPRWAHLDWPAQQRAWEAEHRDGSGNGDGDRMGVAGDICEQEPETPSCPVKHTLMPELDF
Target sequence (Q8WTS1 whole entry, looked up): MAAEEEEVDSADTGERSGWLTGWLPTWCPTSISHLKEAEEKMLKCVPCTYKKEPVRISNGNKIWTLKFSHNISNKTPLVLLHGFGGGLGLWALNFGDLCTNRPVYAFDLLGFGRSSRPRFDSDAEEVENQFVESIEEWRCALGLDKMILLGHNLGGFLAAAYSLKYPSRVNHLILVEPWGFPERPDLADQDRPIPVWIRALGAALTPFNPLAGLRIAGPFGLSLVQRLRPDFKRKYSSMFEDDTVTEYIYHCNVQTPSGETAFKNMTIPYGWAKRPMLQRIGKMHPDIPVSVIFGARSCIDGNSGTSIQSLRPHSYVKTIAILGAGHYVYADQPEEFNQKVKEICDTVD
NadD inh = NadD (S. aureus) enzyme inhibition. purified NadD enzyme, colorimetric absorbance read-out. inhibition, % at 20 µM. 360,000 compounds, 0.78% hits; in the data active = inhibition above about 26%
core dimer inh = blocks dimerization of HCV core protein; TR-FRET GST/Flag-core106 dimerization, 1536-well; inhibition, % at 5 µM; 300,000 compounds, 0.33% hits;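 active = inhibition above the mean of all tested compounds plus 3 SD, set per screening campaign, cut at about 45% in these data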
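Material: Tagged HCV core106 pair (GST and Flag) | Amount: GST-core106 13.5 nM, Flag-core106 17 nM | Medium: KF-containing HEPES buffer, pH 7.45, DTT, CHAPS, BSA | Reagent: Eu donor and XL665 acceptor anti-tag antibodies | Schedule: 4 h at 22.5 °C | Technique: Time-resolved FRET, ex 340 nm, em 617 and 671 nm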
rCAG binder = molecules binding r(CAG) RNA repeats; r(CAG) RNA repeat, TO-PRO-1 dye displacement fluorescence; inhibition, % at 3 µM; 370,000 compounds, 1.3% hits; AID 651821;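 active = inhibition above the plate cutoff, the mean of all test compounds on that plate plus 3 SD, cut at about 35% in these data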;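 note: 0% = DMSO alone and 100% = 100 µM mitoxantrone as full dye displacement; higher means more dye released from RNA so lower well fluorescence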
Numbers without * were called inactive; x = no result shown.

SMILES	ABHD5 PLIN5 PPI	NadD inh	core dimer inh	rCAG binder
NC(=O)C1CCN(C(=O)COc2ccc(S(=O)(=O)NC3CCCC3)cc2)CC1	-6	-5	12	-1
COc1ccc(C2=NN(C(=O)CSc3ncccn3)C(c3ccc(C)cc3)C2)cc1 (centres undefined)	1	-2	12	-4
NC1(N2SC(S)=C3CCCC=C32)CCCCC1	x	x	x	11
CC(C)c1ccc2[nH]c(O)c(N=NC(=O)c3cccc(S(=O)(=O)N4CCCCC4)c3)c2c1	5	31*	29	4
Cc1cccc(NC(=S)/N=C(\N)Nc2nc(C)c3ccc(C)cc3n2)c1	-11	13	48*	28
COc1ccc(S(=O)(=O)Nc2ccc(S(=O)(=O)Nc3ccc(F)cc3)cc2)cc1C	2	-3	11	47*
CCOP(=O)(OCC)C(C#N)=C1SCN(c2ccccc2)CS1	-10	14	90*	15
C[C@@H]1CN([C@H](C)CO)C(=O)c2ccccc2-c2ccccc2CO[C@@H]1CN(C)C(=O)Nc1ccccc1	x	x	x	1
O=C(CSc1nc2nc(-c3cccs3)cc(C(F)(F)F)c2c(=O)[nH]1)Nc1ccc(F)c(F)c1	5	22	5	68*
CCOc1ccc(N=C2NC(=O)S/C2=C\c2ccc(N(C)C)cc2)cc1	4	37*	-9	1
Cc1ccccc1C(=O)N1CCc2cc(-c3nc(NC(=O)Cc4ccc5c(c4)OCO5)sc3C)ccc21	1	47*	41	x
CCCCCCCCN1C(=O)[C@@H](CC(=O)NCCCCc2ccccc2)C[C@@]2(C(=O)OC)C1=C[C@H](C(C)(C)C)O[C@@H]2C	x	x	x	1
COc1ccc(-c2oc(NC(=O)c3ccc(C)cc3)c(C#N)c2-c2ccc(OC)cc2)cc1	-8	3	60*	22
CC[C@H](CCC(=O)N(c1ccccc1)c1ccccc1)c1ccc(C)cc1	x	x	x	2
CCOC(=O)/C(C#N)=C\c1ccc(O)c(OC)c1	-2	1	3	1
Cc1cccc(NC(=O)C2=C(O)c3ccccc3N(C)S2(=O)=O)c1	-3	-7	9	2
Cc1ccc(S(=O)(=O)N2[C@@H](c3ccccc3F)C(C(=O)O)=CC[C@H]2c2cccc(C)c2)cc1	-4	2	13	26
O=C(COC(=O)c1ccccc1Nc1cccc(C(F)(F)F)c1)NCc1ccco1	-14	16	64*	9
COc1cccc(OC)c1OCc1cc(C2C3CCCC=C3C(C#N)=C(N)C2(C#N)C#N)c(C)cc1C (centres undefined)	8	20	56*	19
COC(=O)[C@]12C[C@H](CC(=O)NCCC(C)C)C(=O)N(Cc3ccco3)C1=C[C@H](C(C)C)O[C@@H]2C1CC1	x	x	x	-1
COc1ccccc1CNC(=O)CSc1ccc(-c2ccccn2)nn1	-8	-1	56*	-6
CN(CCOC(=O)CC1C=CCC1)C1CN(Cc2cn(Cc3ccccc3Cl)nn2)S(=O)(=O)C1 (centres undefined)	x	x	x	1
CCCCn1c(SCC(=O)Nc2sc3c(c2C(N)=O)CCC3)nnc1-c1ccccc1	22*	4	6	2
Nc1[nH]c(C(=O)c2ccc(Cl)cc2)c(-c2ccc(Br)cc2)c1C(=O)NCc1ccc(Cl)cc1Cl	x	x	x	8
COc1ccc(-n2c(C)cc(/C=C3\SC(=S)NC3=O)c2C)cc1	3	45*	-32	14
C=CCn1c(SCC(=O)NC23CC4CC(CC(C4)C2)C3)nc2cc(C(=O)O)ccc2c1=O	-1	-4	9	35*
C[C@@H]1N[C@H]2N(C1=O)c1ccccc1[C@@]21C[C@@H]2C(=O)N[C@](C)(O1)c1nc3ccccc3c(=O)n12	x	x	x	7
COc1ccc(OC)c(/C=C2\S/C(=N/NC(=O)c3ccc4ccccc4c3)NC2=O)c1	5	70*	4	16
